MrgX1 antag – antagonists of human MrgX1 receptor, primary screen, HEK293 cells, Fluo-4 calcium flux; BAM8-22 antagonism; hits give low values; AID 588676, 2011; B-score at 10 µM; 310,000 tested, 1.3% active;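 active = calcium-response B-score plate-corrected more than 3 library SD below zero, starting fluorescence within 5 deviations, no agonist response on first addition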;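 also: peak minus trough fluorescence over baseline after final BAM8-22 challenge near maximal dose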
Target sequence (Q96LB2 whole entry, looked up): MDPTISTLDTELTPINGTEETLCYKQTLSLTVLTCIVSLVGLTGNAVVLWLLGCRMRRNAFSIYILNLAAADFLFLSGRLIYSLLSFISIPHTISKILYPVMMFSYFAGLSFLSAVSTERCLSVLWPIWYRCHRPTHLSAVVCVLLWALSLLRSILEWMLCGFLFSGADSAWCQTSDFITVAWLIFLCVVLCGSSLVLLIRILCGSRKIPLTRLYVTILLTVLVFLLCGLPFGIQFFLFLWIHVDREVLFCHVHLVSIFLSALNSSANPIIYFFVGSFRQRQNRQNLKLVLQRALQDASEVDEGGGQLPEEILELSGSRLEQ
RGS4 pot – RGS4 potentiators or activators, primary screen, cell-based, HEK293 M3R inducible RGS4, calcium flux | 310,000 tested, 0.92% active | carbachol calcium flux Fluo4; hits give low values | B-score at 10 µM;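 active = B-score of the integrated calcium signal more than 4 SD below the library mean, with starting fluorescence not abnormally high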;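 also: negative B-score means reduced calcium response which marks RGS4 activation or potentiation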
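Detection: kinetic calcium fluorescence imaging with Fluo4-AM dye, 2 µM / Material: HEK293 cells with stable M3R and inducible RGS4 / Schedule: recording 10 s baseline at 1 Hz, 100 s post-agonist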
MrgX1 ag – agonists of human MrgX1 receptor, primary screen, HEK293 cells, Fluo-4 calcium flux; Mas-related G-protein coupled receptor member X1 (Homo sapiens), Q96LB2; Fluo-4 calcium fluorescence, agonist mode; hits give high values; B-score at 10 µM; 310,000 tested, 0.44% active;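 active = calcium response B-score plate-corrected fluorescence ratio at least 3 library SD, with starting fluorescence B-score inside 5 SD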
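Test system: HEK293 cells stably expressing human MrgX1 receptor; amount: 15,000 cells per well; doses: compound delivered in addition one of three; times: overnight plating before 1 h dye loading; detection: Fluo-4 NW calcium-flux fluorescence, kinetic read; read-out basis: B-scored fluorescence response ratio; controls: positive and negative controls per plate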
RGS4 inh – RGS4 inhibitors, primary screen, cell-based, HEK293 M3R inducible RGS4, calcium flux; Regulator of G-protein signaling 4 (Homo sapiens), P49798; Fluo-4 calcium flux; hits give high values; triggered by carbachol at its EC20; B-score at 10 µM; 310,000 tested, 0.45% active;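 active = B-score, a plate-corrected calcium signal, over three deviations above library mean, with baseline fluorescence within five deviations of library mean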;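 also: RGS4 expression induced by doxycycline in cells with stable M3 receptor; B-score is computed from the integrated fluorescence ratio over baseline after carbachol; higher B-score means a larger calcium signal and so more RGS4 inhibition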
Target sequence (P49798 whole entry, looked up): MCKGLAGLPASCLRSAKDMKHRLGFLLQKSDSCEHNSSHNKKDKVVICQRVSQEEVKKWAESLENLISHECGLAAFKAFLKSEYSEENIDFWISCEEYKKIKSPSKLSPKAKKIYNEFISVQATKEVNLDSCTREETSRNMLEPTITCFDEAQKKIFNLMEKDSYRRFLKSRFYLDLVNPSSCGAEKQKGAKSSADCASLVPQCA
MrgX1 PAM – positive allosteric modulators of MrgX1, primary screen, HEK293 cells, Fluo-4 calcium flux; Mas-related G-protein coupled receptor member X1 (Homo sapiens), Q96LB2; FDSS; hits give high values; B-score at 10 µM; 310,000 tested, 0.63% active;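 active = plate-corrected calcium response at least 3 library SD above typical, normal starting fluorescence, not activating the receptor alone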;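 also: compound read alongside a low EC10 to EC30 dose of BAM8-22 agonist; peak minus trough fluorescence over baseline measured at the second addition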
MrgX1 ant reconf – MrgX1 receptor antagonists, duplicate retest, confirmation, HEK293 cells, Fluo-4 calcium flux. shares compounds with MrgX1 antag. BAM8-22 calcium flux; hits give low values. remaining BAM8-22 calcium response % of control (hits give low values), % at 10 µM. 2,300 tested, 19% active. AID 602420, 2012;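 active = remaining agonist calcium response no higher than 100% minus 3 SD of agonist-only control wells, with starting fluorescence near control levels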;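 also: agonist BAM8-22 given at a near maximal EC90 to ECmax level; peak minus minimum fluorescence divided by baseline after agonist addition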
HEK293 Ca flux – nonspecific calcium signal in parental HEK293, confirmation, counter-screen for MrgX1 antagonist project, parental HEK293 cells, Fluo-4 calcium flux; shares compounds with MrgX1 antag; Fluo-4 calcium fluorescence, FDSS; fluorescence ratio F(max-min)/F0 at 10 µM; 4,000 tested, 2% active; AID 624111, 2012;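 active = duplicate-averaged calcium fluorescence ratio at least three times the standard deviation of buffer wells, a nonspecific response in parental cells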
HEK293 Ca counter – calcium response in parental HEK293 cells, primary screen, counter-screen for MrgX1 allosteric activator project, cell-based, Fluo-4 calcium flux, duplicate | AID 624114, 2012 | 4,000 tested, 0.4% active | Fluo-4 fluorescence ratio; hits give high values | shares compounds with MrgX1 antag | fluorescence ratio F(max-min)/F0 at 10 µM;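 active = calcium fluorescence ratio, averaged over duplicates, at least 3 SD of the buffer-well ratio, meaning a nonspecific response in receptor-free cells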;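 also: untransfected parental HEK293 lacking MrgX1 used as counterscreen for MrgX1 allosteric activators; fluorescence change taken during the second addition on a kinetic imager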
HEK293 Ca cntr2 – calcium response in parental HEK293 cells, primary screen, counter-screen for MrgX1 agonist project, cell-based, Fluo-4 calcium flux, duplicate, agonist mode; shares compounds with MrgX1 antag; Fluo-4 calcium fluorescence (FDSS); hits give high values; fluorescence ratio F(max-min)/F0 at 10 µM; 4,000 tested, 8.7% active; AID 624115, 2012;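 active = calcium fluorescence ratio at least three times the spread of buffer wells, meaning a non-specific response in parental cells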
Of the large screens only hits and unclear results are named; the others gave an inactive call (follow-up assays come after a bar, where shown). Sampled rows, rich in hits. Any-hit rate of the full collection: about 3.5%.

Cc1ccc(-c2nc(CS(=O)CC(=O)NCCN3CCCCC3C)c(C)o2)cc1 (stereo not drawn)	none
CCn1nnc(-c2ccc(N)cc2)n1	none
CCC(CC)C(=O)Nc1cccc(C(=O)Nc2ccc3c(c2)OCO3)c1	MrgX1 antag -6 | MrgX1 ant reconf inactive | HEK293 Ca flux inactive | HEK293 Ca counter inactive | HEK293 Ca cntr2 inactive
COc1ccccc1NC(=O)CCC(=O)OCc1ccc(Cl)cc1	MrgX1 antag -4.8 | MrgX1 ant reconf inactive | HEK293 Ca flux inactive | HEK293 Ca counter inactive | HEK293 Ca cntr2 inactive
NC(=O)c1cc2c3ccccc3ccn2c1-c1ccccc1	MrgX1 antag -5.7 | MrgX1 ant reconf inactive | HEK293 Ca flux inactive | HEK293 Ca counter inactive | HEK293 Ca cntr2 inactive
O=C(NCC(c1ccco1)N1CCc2ccccc2C1)C(=O)Nc1ccc(F)cc1F (stereo not drawn)	MrgX1 antag -5.81 | MrgX1 ant reconf inactive | HEK293 Ca flux inactive | HEK293 Ca counter inactive | HEK293 Ca cntr2 inactive
COc1ccc(-c2csc(NC(=O)Cc3ccccc3F)n2)cc1OC	MrgX1 antag -6.09 | MrgX1 ant reconf 78.0% | HEK293 Ca flux inactive | HEK293 Ca counter inactive | HEK293 Ca cntr2 inactive
COC(=O)[C@H](C)[C@@H]1C[C@@]1(C)[C@@H](NC(=O)OCc1ccccc1)c1ccccc1	MrgX1 antag -5.4 | MrgX1 ant reconf 75% | HEK293 Ca flux inactive | HEK293 Ca counter inactive | HEK293 Ca cntr2 inactive
CCOc1ccc(NC(=S)N2CCN(CCN3C(=O)c4cccc5cccc(c45)C3=O)CC2)cc1	none
C=CCNC(=O)CSc1nc2sccc2c(=O)n1-c1ccccc1	MrgX1 antag -5.09 | MrgX1 ant reconf inactive | HEK293 Ca flux inactive | HEK293 Ca counter inactive | HEK293 Ca cntr2 inactive
O=C(CCN1CCC(c2ccccc2)C1)c1ccccc1 (stereo not drawn)	MrgX1 antag -5.19 | MrgX1 ant reconf inactive | HEK293 Ca flux inactive | HEK293 Ca counter inactive | HEK293 Ca cntr2 inactive
O=C(O)c1cccc(N/N=C/C2=C(Cl)c3cc(Cl)ccc3SC2)c1	none (no result: MrgX1 antag, MrgX1 ag, MrgX1 PAM)
C=CCn1c(SCC(=O)Nc2cc(C)on2)nnc1C1COc2ccccc2O1 (stereo not drawn)	MrgX1 antag -6.14 | MrgX1 ant reconf 85.5% | HEK293 Ca flux inactive | HEK293 Ca counter inactive | HEK293 Ca cntr2 inactive
C=C(C)COc1ccc(-c2[nH]ncc2Oc2ccccc2OC)c(O)c1	none
O=C1c2ccncc2C(=O)N1CO	MrgX1 antag -5 | MrgX1 ant reconf 85% | HEK293 Ca flux inactive | HEK293 Ca counter inactive | HEK293 Ca cntr2 inactive
O=C(c1ccco1)N1CCN(c2ncnc3scc(-c4ccc(F)cc4)c23)CC1	none
O=C1CC(=O)N(CCc2ccccc2)C(=O)N1CCc1ccccc1	MrgX1 antag -11.4 | MrgX1 ant reconf 79.4% | HEK293 Ca flux inactive | HEK293 Ca counter inactive | HEK293 Ca cntr2 inactive
CC(C)CCn1c(O)c(N=Nc2ccccn2)c2ccccc21	none
O=C(/C=C/c1ccc(F)cc1)NCc1ccco1	none
CCOc1ccc(NC(=O)CN2CCN(c3ccc(F)cc3)CC2)cc1	MrgX1 antag -5.5 | MrgX1 ant reconf inactive | HEK293 Ca flux inactive | HEK293 Ca counter inactive | HEK293 Ca cntr2 inactive
COc1cc(/C=C/C(=O)O)cc(S(=O)(=O)Nc2ccc3c(c2)CCC3)c1OC	none
Cc1cc(C2=NNC(=NC3CC3)SC2)c(C)n1Cc1ccco1	none (no result: RGS4 pot, RGS4 inh)
N#C/C(=C\c1ccc(F)c(Cl)c1)S(=O)(=O)c1ccccn1	none
CCOC(=O)NC(=O)c1cn(CCNCCO)c(=O)[nH]c1=O	none
Cc1ccc(S(=O)(=O)NCCC(=O)NCc2ccco2)cc1	MrgX1 antag -4.6 | MrgX1 ant reconf inactive | HEK293 Ca flux inactive | HEK293 Ca counter inactive | HEK293 Ca cntr2 inactive
CCOc1ccc2oc(=O)cc(CN3CCOCC3)c2c1	MrgX1 antag -7.27 | MrgX1 ant reconf inactive | HEK293 Ca flux inactive | HEK293 Ca counter inactive | HEK293 Ca cntr2 inactive
O=C(Nc1ccnn1C1CCN(C(=O)c2cccc(Cl)c2)CC1)C1CC1	none
CN(C)N1C(=O)CC(NNC(=O)c2ccncc2)C1=O (stereo not drawn)	none
CCOC(=O)CSc1nc2sc3c(c2c(=O)n1-c1ccc(OCC)cc1)CCN(C)C3	none
Nc1nc(N2CCN(c3ccccc3)CC2)n[nH]1	MrgX1 antag -5.66 | MrgX1 ant reconf inactive | HEK293 Ca flux inactive | HEK293 Ca counter inactive | HEK293 Ca cntr2 inactive
CC(NC(=O)C(=O)c1cn(CC(=O)N2CCOCC2)c2ccccc12)c1ccccc1 (stereo not drawn)	none
CN=c1scc(C)n1/N=C/c1ccc(O)c(O)c1O	none
CCCCCN(C(=O)CCC(=O)OCC(=O)c1ccc(C(C)CC)cc1)c1c(N)n(CCCC)c(=O)[nH]c1=O (stereo not drawn)	none
O=C1N2CCCc3cccc(c32)C12Nc1ccccc1S2 (stereo not drawn)	none (no result: MrgX1 antag, MrgX1 ag, MrgX1 PAM)
O=C(CSc1cccc[n+]1[O-])Nc1ccc(N2CCOCC2)cc1	none
CCN=C1SC(C(=O)Nc2cc(Cl)cc(Cl)c2)CC(=O)N1CC (stereo not drawn)	MrgX1 antag -5.3 | MrgX1 ant reconf inactive | HEK293 Ca flux inactive | HEK293 Ca counter inactive | HEK293 Ca cntr2 inactive
CCCOc1ccc(CNC(=S)Nc2ccccc2)cc1Cl	MrgX1 antag -6.7 | MrgX1 ant reconf 77% | HEK293 Ca flux inactive | HEK293 Ca counter inactive | HEK293 Ca cntr2 inactive
N#Cc1c2n(cnc1=O)CCCCC2	MrgX1 antag -4.9 | MrgX1 ant reconf inactive | HEK293 Ca flux inactive | HEK293 Ca counter inactive | HEK293 Ca cntr2 inactive
Cc1cccc(/C(N)=N/OC(=O)COc2ccc(Cl)cc2)c1	none
CCn1c2ccccc2c2cc(NC(=O)COC(=O)c3ccc(O)cc3)ccc21	MrgX1 antag -7.7 | MrgX1 ant reconf inactive | HEK293 Ca flux inactive | HEK293 Ca counter inactive | HEK293 Ca cntr2 inactive
